According to article PMC7224360 (Peptide science (Hoboken, N.J.), 2018):
Entries after “also recorded” stand apart in the source; their conditions may differ.

Assays:
[1] = system: adenylyl cyclase (AC6) in N18TG2 cells; assay: Inhibition of forskolin-stimulated cAMP accumulation in N18TG2 cells; assay type: cell-based; details: for Inhibition of cAMP accumulation at 100 µM versus IL4 or IL4pSer402: forskolin 1 µM, peptide 100 µM, n=3
Gαo (N18TG2 membranes) = assay: [35S]GTPγS binding, antibody-capture SPA, Gαo, N18TG2 membranes; assay type: biochemical
Outline: (§1)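 N18TG2 neuroblastoma membranes (5 µg protein) were incubated with [35S]GTPγS plus WIN55212–2 (1 µM), unphosphorylated IL4 peptide (100 µM) or phosphopeptides (20–100 µM). Captured by SPA with anti-Gαo (n=3–4) or anti-Gαi3 (n=3–5) antibody. Specific binding (CPM) = total minus non-specific. Normalised to mean WIN55212–2 stimulation as 100%. Mean ± SEM; one-way ANOVA with Dunnett's post hoc test.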

Gαi3 (N18TG2 membranes) = assay: [35S]GTPγS binding, antibody-capture SPA, Gαi3, N18TG2 membranes; assay type: biochemical; details: for [35S]GTPγS binding to Gαi3 compared with IL4: N18TG2 membranes (5 µg protein), peptides up to 100 µM, IL4 100 µM, n=3-5
Outline: as §1

NMR secondary structure = assay type: physicochemical; details: average of representative NMR conformers, SDS micelles
Outline: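 Test peptides at 5 mM in 90% H2O/10% D2O, pH 4.5, with perdeuterated SDS (300 mM) added to give a peptide:detergent ratio of 1:60. 1D spectra were recorded at 300–320 K. DQF-COSY, TOCSY and NOESY spectra were acquired, with 340 ms NOESY used for restraints (1.8–2.7, 1.8–3.5 or 1.8–5 Å). CYANA generated 50 structures and the 20 with lowest target function were kept. Structures were energy-minimised and refined with 3JHNHα-derived dihedrals. Secondary shifts are relative to random-coil values.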

[2] = cited from earlier work
[3] = system: cAMP (Gi/o pathway); Chinese hamster ovary cells without CB1R; details: cited from earlier work
Gi/o = details: cited from earlier work
[4] = Circular dichroism spectropolarimetry in membrane-mimetic solvents; assay type: physicochemical; details: 75 μM peptide; for CD conformation in phosphate buffer: Na2HPO4/KH2PO4 buffer, pH 7.0; for CD conformation in SDS: SDS in phosphate buffer; for CD conformation in methanol: methanol (up to 50%); for CD isodichroic point: SDS titration
[5] = at reported concentrations, ANOVA, Dunnett's

CCCCCCC(C)(C)c1ccc([C@@H]2C[C@H](O)CC[C@H]2CCCO)c(O)c1 [CP55940, reference compound]
Effect of SR141716 on inhibition of cAMP accumulation by CP55940 ([1]; N18TG2 cells, CP55940 versus CP55940 plus SR141716, **P<0.005): Significant difference was found between CP55940 and CP55940 plus SR141716 | CP55940-inhibited cAMP with versus without bradykinin, significance ([1]; forskolin 1 µM or secretin 30 nM, *P<0.05, **P<0.005, n=3–7): significant difference was found comparing the effect of CP55940 with and without BK

Cc1c(C(=O)c2cccc3ccccc23)c2cccc3c2n1[C@H](CN1CCOCC1)CO3 [WIN55212–2, reference compound]
% over stimulation by WIN55212–2, Go (Gαo (N18TG2 membranes); WIN55212–2 1 µM, N18TG2 membranes, anti-Gαo SPA, mean ± SEM): 19±2.8% | Significance of Gαo stimulation versus basal (Gαo (N18TG2 membranes); [5]): significantly different from basal | Significance of Gi3 stimulation by WIN55212–2 versus IL4 (Gαi3 (N18TG2 membranes); ANOVA, Dunnett's, **P<0.005): significantly different compared to IL4 in Gi3 | % over stimulation by WIN55212–2, Gi3 (Gαi3 (N18TG2 membranes); WIN55212–2 1 µM, N18TG2 membranes, anti-Gαi3 SPA, mean ± SEM): 62.7 ±6.6% | Significance of Gαi3 stimulation versus basal (Gαi3 (N18TG2 membranes); [5]): significantly different from basal

CN(C)CCCn1cc(C2=C(c3c[nH]c4ccccc34)C(=O)NC2=O)c2ccccc21 [bisindolylmaleimide 1, reference compound]
Effect of PKC inhibitor on bradykinin augmentation of CP55940 response ([1]; N18TG2 cells, bisindolylmaleimide I 100 nM, bradykinin 100 nM, Fig. 7C): reversed by the PKC inhibitor

RSKDLRHAFRSMFPSSE [IL4]
Distance between Cα carbons of Arg401 and Glu417 (NMR secondary structure): 26 Å | Conformation of unphosphorylated IL4 in SDS micelles ([2]; SDS micelles, CD and NMR): induced significant helical structure | CD conformation of unphosphorylated IL4 in aqueous environment ([2]; aqueous): random coil conformation | Reduction of cAMP levels ([3]; CB1R-independent): able to reduce cAMP levels in a CB1R-independent manner | Functional activity in absence of CB1R expression ([3]; Chinese hamster ovary cells without CB1R): still functional | Autonomous G protein activation (Gi/o): can activate G proteins autonomously as a pepducin

RSKDLRHAFRSMFPpSSE [IL4pSer415]
Distance between Cα carbons of Arg401 and Glu417 (NMR secondary structure): 21.52 Å | CD conformation in 90% TFE [4]: a slight shift toward helicity was initiated | CD conformation in phosphate buffer [4]: random coil | CD conformation in SDS [4]: induction of α-helix in SDS | CD conformation in TFE [4]: random coil | CD conformation in methanol [4]: random coil | [35S]GTPγS binding to Gαi3 compared with IL4 (Gαi3 (N18TG2 membranes)): more efficacious than IL4; also recorded: higher efficacy than IL4 | Inhibition of cAMP accumulation at 100 µM versus IL4 or IL4pSer402 ([1]; N18TG2 cells): inhibited cAMP accumulation to a greater extent than IL4 or IL4pSer402; also recorded: more efficaciously than IL4 and IL4pSer402

RSKDLRHAFRpSMFPSSE [IL4pSer411]
Distance between Cα carbons of Arg401 and Glu417 (NMR secondary structure): 23.68 Å | CD conformation in phosphate buffer [4]: random coil structure | CD conformation in SDS [4]: characteristics of α-helical structure | CD isodichroic point [4]: 203 nm | CD conformation in TFE [4]: random coil structure | CD conformation in methanol [4]: random coil structure | CD negative minimum wavelength in phosphate buffer ([4]; phosphate buffer pH 7.0): 198 nm | Significance of Gαo stimulation versus WIN55212–2 and IL4 (Gαo (N18TG2 membranes); ANOVA, Dunnett's, ***P<0.0001): significantly different compared to WIN55212–2 and IL4 | [35S]GTPγS binding to Gαo, fold greater than WIN55212–2 or IL4 (Gαo (N18TG2 membranes); N18TG2 membranes, WIN55212–2 1 µM, IL4 100 µM): 3 fold | Significance of Gi3 stimulation versus WIN55212–2 (not versus IL4) (Gαi3 (N18TG2 membranes); ANOVA, Dunnett's, *P<0.05): significantly different compared to WIN55212–2 but not IL4 | [35S]GTPγS binding to Gαi3 compared with IL4 (Gαi3 (N18TG2 membranes)): more efficacious than IL4 | Inhibition of cAMP accumulation at 100 µM versus IL4 or IL4pSer402 ([1]; N18TG2 cells): inhibited cAMP accumulation to a greater extent than IL4 or IL4pSer402; also recorded: more efficaciously than IL4 and IL4pSer402

RpSKDLRHAFRSMFPSSE [IL4pSer402]
Distance between Cα carbons of Arg401 and Glu417 (NMR secondary structure): 23.61 Å | CD conformation in 90% TFE [4]: α-Helical conformation | CD conformation in SDS [4]: α-Helical conformation | CD isodichroic point [4]: 203 nm | Lowest TFE concentration inducing helical conformation ([4]; CD): 40 % TFE | Methanol concentration at which helical conformation is induced ([4]; CD): 50 % methanol | [35S]GTPγS binding to Gαi3 compared with IL4 (Gαi3 (N18TG2 membranes)): not different between IL4 and IL4pSer402
